Assay results from ChEMBL document CHEMBL1154198, “Chemical genetics of Plasmodium falciparum” (Nature, 2010).

Legend:
Plasmodium falciparum [1] = experiment: ST_JUDE: Plasmodium falciparum 3D7 EC50 (uM) as measured by SYBR green dye; format: functional, organism-based
Plasmodium falciparum [2] = experiment: ST_JUDE: Plasmodium falciparum K1 EC50 (uM) as measured by SYBR green dye; format: functional, organism-based
Plasmodium falciparum [3] = experiment: ST_JUDE: Cytotoxicity against Plasmodium falciparum 3D7; format: functional, organism-based
In short: (§1)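 Asexual P. falciparum grown in human erythrocytes, exposed to compounds for 72 h, and growth read as the DNA quantity in treated versus control cultures. Dose-response run at 12 concentrations from 10 μM to 5 nM.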

Plasmodium falciparum [4] = experiment: ST_JUDE: Cytotoxicity against Plasmodium falciparum K1; format: functional, organism-based; in short: as §1
Plasmodium falciparum [5] = experiment: ST_JUDE: Cytotoxicity against Plasmodium falciparum V1/S; format: functional, organism-based
Toxoplasma gondii = experiment: ST_JUDE: Growth inhibition of to Toxoplasma gondii, in human U-2OS cells, as measured by luciferase.; format: functional, organism-based; conditions: RH, U2OS
In short: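 T. gondii parasites engineered to express luciferase; drug sensitivity read by luminescence.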

Trypanosoma brucei = experiment: ST_JUDE: Cytotoxicity using luciferase to measure ATP as an indicator of the viability of Trypanosoma brucei; format: functional, organism-based
Leishmania major = experiment: ST_JUDE: Cytotoxicity using Alamar Blue to measure viability of Leishmania major; format: functional, organism-based
In short: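 L. major promastigotes; drug susceptibility read with Alamar Blue.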

[6] = ST_JUDE: Cytotoxicity using luciferase to measure ATP as an indicator of the viability of human foreskin fibroblast cells (BJ); format: toxicity, cell-based
[7] = ST_JUDE: Cytotoxicity using luciferase to measure ATP as an indicator of the viability of human epithelial hepatocellular carcinoma cells (HepG2); format: toxicity, cell-based
[8] = ST_JUDE: Cytotoxicity using luciferase to measure ATP as an indicator of the viability of human epithelial embryonic kidney cells (HEK293); format: toxicity, cell-based
[9] = ST_JUDE: Cytotoxicity using luciferase to measure ATP as an indicator of the viability of human Burkitt''s lymphoma lymphoblast cells (Raji); format: toxicity, cell-based
Plasmodium falciparum [10] = experiment: ST_JUDE: Cytotoxicity against Plasmodium falciparum Dd2; format: functional, organism-based
Plasmodium falciparum [11] = experiment: ST_JUDE: Cytotoxicity against Plasmodium falciparum W2; format: functional, organism-based
Plasmodium falciparum [12] = experiment: ST_JUDE: Cytotoxicity against Plasmodium falciparum SB-A6; format: functional, organism-based
Plasmodium falciparum [13] = experiment: ST_JUDE: Cytotoxicity against Plasmodium falciparum D10 transfected with yeast DHOD; format: functional, organism-based

SMILES | EC50 (Plasmodium falciparum [1]) [nM] | EC50 (Plasmodium falciparum [2]) [nM] | EC50 (Plasmodium falciparum [3]) [nM] | EC50 (Plasmodium falciparum [4]) [nM] | EC50 (Plasmodium falciparum [5]) [nM] | EC50 (Toxoplasma gondii) [nM] | EC50 (Trypanosoma brucei) [nM] | EC50 (Leishmania major) [nM] | EC50 [6] [nM] | EC50 [7] [nM] | EC50 [8] [nM] | EC50 [9] [nM] | EC50 (Plasmodium falciparum [10]) [nM] | EC50 (Plasmodium falciparum [11]) [nM] | EC50 (Plasmodium falciparum [12]) [nM] | EC50 (Plasmodium falciparum [13]) [nM]
Cc1ccc2c(c1)N(CCO)/C(=C/c1sc3ccccc3[n+]1C)S2 | 423 | 162 | 250 | 330 | 394 | > 9160 | 5200 | > 7160 | > 16700 | > 16700 | > 16700 | 1780 | 197 | 240 | 468 | 341
Cc1cc(Nc2ccc(Br)c(C)c2)n2nc(C)nc2n1 | 167 | 161 | 214 | 298 | 296 | > 20700 | > 36200 | > 16200 | > 37800 | > 37800 | > 37800 | > 37800 | 204 | 120 | > 9710 | > 9710
CCOc1cc(C2CC(=O)NC3=C2C(=O)CC(c2ccccc2Cl)C3)cc(Cl)c1O (stereo unspecified) | 500 | 212 | 890 | 916 | 1080 | > 23700 | 19700 | > 18500 | > 43200 | > 43200 | > 43200 | > 43200 | 1020 | 860 | 1150 | 1210
Oc1ccc(Br)cc1CN1CCN(Cc2ccccc2F)CC1 | 719 | 334 | 2060 | 745 | 936 | > 19800 | 27200 | > 15500 | > 36100 | > 36100 | > 36100 | > 36100 | 1790 | 1610 | 2770 | 3660
CCOc1ccc2nc3cc(N)ccc3c(N)c2c1 | 1120 | 582 | 1940 | 1730 | 2000 | > 17900 | 7470 | > 14000 | 17900 | > 32600 | > 32600 | > 32600 | 294 | 758 | 2380 | 2390
CCOc1ccc(/C=C/c2nc(=O)c3ccccc3o2)cc1 | 188 | 128 | 345 | 392 | 601 | 273 | > 38300 | > 17100 | > 39900 | > 39900 | > 39900 | > 39900 | 307 | 73.1 | > 10200 | > 10200
CCOC(=O)C1=C(C)N=c2s/c(=C/c3ccccc3O)c(=O)n2C1c1ccccc1 (stereo unspecified) | > 15000 | 390 | 317 | 343 | > 9410 | > 20100 | 6970 | > 15700 | > 36600 | > 36600 | > 36600 | > 36600 | 2180 | 2210 | 513 | 486
N=c1n(CCN2CCCCC2)c2ccccc2n1CC(O)c1ccc(Cl)c(Cl)c1 (stereo unspecified) | 186 | 238 | 503 | 617 | 1430 | 11500 | 4120 | > 22000 | 10400 | 6970 | 16000 | 21000 | 346 | 640 | 1270 | 1290
Cc1ccc(N2C(N)=NC(N)=NC2(C)C)cc1 | 33.3 | 989 | 21.4 | 676 | > 8970 | 5710 | > 33500 | > 15000 | > 34900 | > 34900 | > 34900 | > 34900 | 2030 | 729 | 15.1 | 785
CCCCN(CCCC)CC(O)COc1ccccc1C(=O)Nc1ccccc1 (stereo unspecified) | 59 | 42.4 | 108 | 39.3 | 54.5 | > 29200 | 21300 | > 22800 | > 53200 | > 53200 | > 53200 | > 53200 | 69.2 | 202 | 144 | 163
CCCO/C(O)=C1\C(C)=NC2=C(C(=O)CC(c3ccc(OC)c(OC)c3)C2)C1c1ccccc1OC (stereo unspecified) | 276 | 125 | 385 | 328 | 392 | 16100 | 10400 | > 20100 | > 47000 | > 47000 | > 47000 | > 47000 | 416 | 290 | 288 | 414
Cc1c2[nH]c3ccccc3c2c2c([n+]1C)CC(C)(C)CC2 | 896 | 1400 | 3190 | 3520 | 3330 | > 30400 | 13600 | 480 | > 55500 | > 55500 | > 55500 | > 55500 | 921 | 154 | 1040 | 1350
Cc1cccc(N2CCN(Cc3ccccc3O)CC2)c1C | 1070 | 531 | 976 | 355 | 403 | > 17900 | > 31300 | > 14000 | > 32700 | > 32700 | > 32700 | > 32700 | 626 | 951 | 29.5 | 813
Cc1ccc2c(c1)S/C(=C\c1sc3ccccc3[n+]1C)N2CCO | 367 | 140 | 548 | 567 | 577 | > 13000 | 11000 | 112 | > 23700 | > 23700 | > 23700 | 3090 | 426 | 495 | 603 | 438
CCO/C(O)=C1\C(C)=NC2=C(C(=O)CC(c3ccc(OC)c(OC)c3)C2)C1c1ccccc1Cl (stereo unspecified) | 60.4 | 138 | 70.2 | 91.3 | 118 | > 24400 | 9640 | > 19100 | > 44600 | > 44600 | > 44600 | > 44600 | 60.8 | 16.5 | 56.1 | 57.3
CC(CNC(=O)c1cn(C2CCCCC2)cc(C(=O)NC(C)(C)C)c1=O)c1ccccc1 (stereo unspecified) | 93.7 | 8050 | 321 | 705 | > 13600 | > 28900 | > 50700 | > 22600 | > 52800 | > 52800 | > 52800 | > 52800 | 2180 | > 13600 | 109 | 150
